Results: ChEMBL document CHEMBL1131316, “Potent antagonists of somatostatin: synthesis and biology” (J Med Chem, 1998)
Positions of bridges follow the written chain, without caps; N, C: chain ends. Non-standard residues stand in square brackets, D forms with d. Residues, ends and D or L forms follow the SMILES beside them. Phe(4-NO2) = N[C@@H](Cc1ccc([N+](=O)[O-])cc1)C(=O)O; dDip = N[C@@H](C(=O)O)C(c1ccccc1)c1ccccc1; Dip = N[C@H](C(=O)O)C(c1ccccc1)c1ccccc1; 2Nal = N[C@@H](Cc1ccc2ccccc2c1)C(=O)O; d2Nal = N[C@H](Cc1ccc2ccccc2c1)C(=O)O; 3Pal = N[C@@H](Cc1cccnc1)C(=O)O

How the values were obtained:
[1] = target: Somatostatin receptor type 3 (Homo sapiens, UniProt P32745); experiment: Binding affinity towards cloned human somatostatin 3 (hsst) receptor
Chain of Somatostatin receptor type 3 (P32745 whole entry): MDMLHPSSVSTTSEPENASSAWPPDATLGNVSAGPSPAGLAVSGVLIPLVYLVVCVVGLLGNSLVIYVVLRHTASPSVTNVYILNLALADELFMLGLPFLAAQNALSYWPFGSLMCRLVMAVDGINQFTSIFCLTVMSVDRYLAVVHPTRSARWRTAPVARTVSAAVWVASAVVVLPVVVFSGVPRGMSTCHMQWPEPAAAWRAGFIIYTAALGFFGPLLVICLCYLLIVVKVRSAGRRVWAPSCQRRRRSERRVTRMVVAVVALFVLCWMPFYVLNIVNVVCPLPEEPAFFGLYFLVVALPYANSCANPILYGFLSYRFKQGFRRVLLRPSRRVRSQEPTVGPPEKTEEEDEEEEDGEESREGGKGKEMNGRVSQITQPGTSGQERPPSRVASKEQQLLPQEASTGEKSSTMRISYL
How it was run: (§1)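 Membranes from CHO-K1 cells stably transfected with the human receptor subtype (calcium phosphate transfection, G418 selection), homogenised and washed in Tris-HCl. Separated by filtration on PEI-soaked GF/C filters; nonspecific binding with 1.0 µM SRIF.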

[2] = target: Somatostatin receptor type 4 (Homo sapiens, UniProt P31391); experiment: Binding affinity towards cloned human somatostatin 4 (hsst) receptor
Chain of Somatostatin receptor type 4 (P31391 whole entry): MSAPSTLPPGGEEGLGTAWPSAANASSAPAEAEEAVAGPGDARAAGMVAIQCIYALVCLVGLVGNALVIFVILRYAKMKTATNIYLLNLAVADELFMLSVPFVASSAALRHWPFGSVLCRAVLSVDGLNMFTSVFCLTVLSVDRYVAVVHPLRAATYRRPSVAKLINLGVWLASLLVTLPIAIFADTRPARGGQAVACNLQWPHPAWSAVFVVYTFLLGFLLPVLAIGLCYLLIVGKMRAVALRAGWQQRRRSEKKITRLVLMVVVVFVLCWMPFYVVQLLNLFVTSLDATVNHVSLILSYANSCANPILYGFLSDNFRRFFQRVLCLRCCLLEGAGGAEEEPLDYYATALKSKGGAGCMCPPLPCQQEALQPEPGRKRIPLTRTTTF

[3] = target: Somatostatin receptor type 1 (Homo sapiens, UniProt P30872); experiment: Binding affinity towards cloned human somatostatin 1 (hsst) receptor; how it was run: as §1
Chain of Somatostatin receptor type 1 (P30872 whole entry): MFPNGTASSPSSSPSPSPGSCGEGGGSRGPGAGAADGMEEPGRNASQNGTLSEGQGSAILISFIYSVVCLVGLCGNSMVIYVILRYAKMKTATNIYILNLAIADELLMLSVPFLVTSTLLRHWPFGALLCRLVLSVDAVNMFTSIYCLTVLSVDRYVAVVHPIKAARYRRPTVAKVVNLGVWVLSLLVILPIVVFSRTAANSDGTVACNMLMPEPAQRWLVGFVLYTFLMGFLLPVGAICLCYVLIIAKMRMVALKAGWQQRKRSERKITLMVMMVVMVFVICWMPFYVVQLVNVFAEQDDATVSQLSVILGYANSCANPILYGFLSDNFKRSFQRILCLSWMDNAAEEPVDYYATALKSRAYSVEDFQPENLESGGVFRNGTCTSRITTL

[4] = target: Somatostatin receptor type 2 (Homo sapiens, UniProt P30874); experiment: Binding affinity towards cloned human somatostatin 2 (hsst) receptor; how it was run: as §1
Chain of Somatostatin receptor type 2 (P30874 whole entry): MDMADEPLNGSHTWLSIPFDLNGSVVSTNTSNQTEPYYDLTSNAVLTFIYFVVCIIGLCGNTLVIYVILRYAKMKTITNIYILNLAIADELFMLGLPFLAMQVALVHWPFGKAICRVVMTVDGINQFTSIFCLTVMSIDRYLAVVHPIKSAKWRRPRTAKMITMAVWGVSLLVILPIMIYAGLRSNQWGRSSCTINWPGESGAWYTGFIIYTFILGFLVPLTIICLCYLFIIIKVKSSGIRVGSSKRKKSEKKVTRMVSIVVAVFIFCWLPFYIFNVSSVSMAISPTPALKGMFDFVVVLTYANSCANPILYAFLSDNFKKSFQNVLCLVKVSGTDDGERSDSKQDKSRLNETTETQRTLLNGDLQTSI

Somatostatin receptor = experiment: Compound was tested for in vitro SRIF inhibition of GH release in rats; assay type: functional
How it was run: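 Adult male rat anterior pituitary cells, dispersed with trypsin/DNase, cultured 4-5 days. Then 3 h at 37 °C in medium 199 with 1% BSA, GHRH(1-29)NH2 1 nM and SRIF 1 nM, with analogue at six doses (up to 10 µM, some to 100 µM), triplicate wells. GH in medium measured by double-antibody RIA. Antagonist IC50 taken from n separate dose-response curves.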

[5] = target: Somatostatin receptor type 5 (Homo sapiens, UniProt P35346); experiment: Binding affinity towards cloned human somatostatin 5 (hsst) receptor; how it was run: as §1
Chain of Somatostatin receptor type 5 (P35346 whole entry): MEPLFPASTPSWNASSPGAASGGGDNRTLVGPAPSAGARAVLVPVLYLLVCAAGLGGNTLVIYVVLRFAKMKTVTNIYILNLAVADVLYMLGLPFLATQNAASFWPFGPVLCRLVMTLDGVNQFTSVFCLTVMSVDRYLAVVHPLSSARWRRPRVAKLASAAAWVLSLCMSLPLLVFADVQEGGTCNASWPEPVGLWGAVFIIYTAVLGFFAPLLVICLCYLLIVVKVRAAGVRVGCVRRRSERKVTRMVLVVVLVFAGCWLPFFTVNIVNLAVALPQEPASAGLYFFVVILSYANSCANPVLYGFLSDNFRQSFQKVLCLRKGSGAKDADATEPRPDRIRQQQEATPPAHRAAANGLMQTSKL

| Compound | IC50 [1] [nM] | IC50 [2] [nM] | IC50 [3] [nM] | Ki [4] [nM] | IC50 (Somatostatin receptor) [nM] | Ki [5] [nM] |
| --- | --- | --- | --- | --- | --- | --- |
| CC(C)[C@@H]1NC(=O)[C@H](CCCCN)NC(=O)[C@@H](Cc2c[nH]c3ccccc23)NC(=O)[C@H](Cc2ccc(O)cc2)NC(=O)[C@H](NC(=O)[C@H](N)Cc2ccccc2)C(C)(C)SSC[C@@H](C(=O)N[C@H](C(N)=O)[C@@H](C)O)NC1=O | 821 | 1000 | 1000 | 2550 | – | – |
| CC(C)[C@@H]1NC(=O)[C@H](CCCCN)NC(=O)[C@@H](Cc2c[nH]c3ccccc23)NC(=O)[C@H](Cc2ccc(O)cc2)NC(=O)[C@H](NC(=O)[C@@H](N)Cc2ccc(O)cc2)CSSC[C@@H](C(=O)N[C@H](Cc2ccc3ccccc3c2)C(N)=O)NC1=O | – | – | – | – | 64.8 | – |
| CC(C)[C@@H]1NC(=O)[C@H](CCCCN)NC(=O)[C@@H](Cc2c[nH]c3ccccc23)NC(=O)[C@H](Cc2cccnc2)NC(=O)[C@H](NC(=O)[C@@H](N)Cc2ccc([N+](=O)[O-])cc2)CSSC[C@@H](C(=O)N[C@@H](Cc2ccc(O)cc2)C(N)=O)NC1=O (H-[Phe(4-NO2)][dC][3Pal][dW]KVCY-NH2; disulfide 2-7) | 235 | 757 | 245 | 35.3 | – | 529 |
| CC(C)[C@@H]1NC(=O)[C@H](CCCCN)NC(=O)[C@@H](Cc2c[nH]c3ccccc23)NC(=O)[C@H](Cc2cccnc2)NC(=O)[C@H](NC(=O)[C@@H](N)Cc2ccc3ccccc3c2)CSSC[C@@H](C(=O)N[C@@H](Cc2cccc(-c3ccccc3)c2)C(N)=O)NC1=O | – | – | – | – | 56 | – |
| CC(C)[C@@H]1NC(=O)[C@H](CCCCN)NC(=O)[C@@H](Cc2c[nH]c3ccccc23)NC(=O)[C@H](Cc2ccc(O)cc2)NC(=O)[C@H](NC(=O)[C@@H](N)Cc2c[nH]c3ccccc23)CSSC[C@@H](C(=O)N[C@H](Cc2ccc3ccccc3c2)C(N)=O)NC1=O (H-W[dC]Y[dW]KVC[d2Nal]-NH2; disulfide 2-7) | 649 | 1000 | 588 | 77.2 | – | 221 |
| CC(C)[C@@H]1NC(=O)[C@H](CCCCN)NC(=O)[C@@H](Cc2c[nH]c3ccccc23)NC(=O)[C@H](Cc2ccc(O)cc2)NC(=O)[C@@H](NC(=O)[C@H](N)Cc2ccc3ccccc3c2)CSSC[C@H](C(=O)N[C@@H](Cc2ccc3ccccc3c2)C(N)=O)NC1=O (stereo in doubt; 27) | 1000 | 1000 | 1000 | 139 | – | – |
| CC(C)[C@@H]1NC(=O)[C@H](CCCCN)NC(=O)[C@@H](Cc2c[nH]c3ccccc23)NC(=O)[C@H](Cc2ccc(O)cc2)NC(=O)[C@@H](NC(=O)[C@H](N)Cc2ccc3ccccc3c2)CSSC[C@H](C(=O)N[C@H](C(N)=O)[C@@H](C)O)NC1=O | 1000 | – | 4840 | 350 | – | – |
| C[C@@H](O)[C@@H]1NC(=O)[C@H](CCCCN)NC(=O)[C@@H](Cc2c[nH]c3ccccc23)NC(=O)[C@H](Cc2ccccc2)NC(=O)[C@H](Cc2ccccc2)NC(=O)[C@H](N)CSSC[C@H](C(N)=O)NC(=O)[C@H](Cc2ccccc2)NC1=O | 5.6 | – | 723 | 34.8 | – | 28 |
| CC[C@@H]1NC(=O)[C@H](CCCCN)NC(=O)[C@@H](Cc2c[nH]c3ccccc23)NC(=O)[C@H](Cc2ccc(O)cc2)NC(=O)[C@H](NC(=O)[C@H](N)Cc2ccccc2)CSSC[C@@H](C(=O)N[C@H](C(N)=O)[C@@H](C)O)NC1=O | 140 | 1000 | 1000 | 183 | – | – |
| CC(C)[C@@H]1NC(=O)[C@H](CCCCN)NC(=O)[C@@H](Cc2c[nH]c3ccccc23)NC(=O)[C@H](Cc2ccc(O)cc2)NC(=O)[C@@H](NC(=O)[C@@H](N)Cc2ccc3ccccc3c2)CSSC[C@H](C(=O)N[C@@H](Cc2ccc3ccccc3c2)C(N)=O)NC1=O | – | – | – | – | 35.3 | – |
| CC(C)[C@@H]1NC(=O)[C@H](CCCCN)NC(=O)[C@@H](Cc2c[nH]c3ccccc23)NC(=O)[C@H](Cc2ccc(O)cc2)NC(=O)[C@H](NC(=O)[C@H](N)Cc2ccc3ccccc3c2)CSSC[C@@H](C(=O)N[C@H](C(N)=O)[C@@H](C)O)NC1=O | – | – | 1580 | 306 | – | – |
| CC(C)[C@@H]1NC(=O)[C@H](CCCCN)NC(=O)[C@@H](Cc2c[nH]c3ccccc23)NC(=O)[C@H](Cc2ccc(O)cc2)NC(=O)[C@@H](C)N(C)C(=O)[C@H](Cc2ccccc2)NC1=O | 404 | – | 1000 | – | – | 1000 |
| C[C@@H](O)[C@H](NC(=O)[C@@H]1CSSC[C@@H](NC(=O)[C@H](N)Cc2ccccc2)C(=O)N[C@@H](Cc2cccnc2)C(=O)N[C@H](Cc2c[nH]c3ccccc23)C(=O)N[C@@H](CCCCN)C(=O)N[C@@H]([C@@H](C)O)C(=O)N1)C(N)=O | 1360 | 1000 | 1000 | 566 | – | 1000 |
| CC(C)[C@H](NC(=O)[C@H](CCCCN)NC(=O)[C@@H](Cc1c[nH]c2ccccc12)NC(=O)[C@H](Cc1ccc(O)cc1)NC(=O)[C@@H](Cc1ccc(Cl)cc1)NC(=O)[C@@H](N)Cc1ccc2ccccc2c1)C(=O)N[C@@H](Cc1ccccc1)C(=O)N[C@@H](Cc1ccc2ccccc2c1)C(N)=O | 1610 | 1000 | 1000 | 1000 | – | 1960 |
| CC(C)NC(=O)[C@@H]1CSSC[C@@H](NC(=O)[C@@H](N)Cc2ccc3ccccc3c2)C(=O)N[C@@H](Cc2ccc(O)cc2)C(=O)N[C@H](Cc2c[nH]c3ccccc23)C(=O)N[C@@H](CCCCN)C(=O)N[C@@H](C(C)C)C(=O)N1 | 1230 | 1000 | 1000 | 435 | – | – |
| CC(=O)N[C@@H]1CSSC[C@@H](C(=O)N[C@H](C(N)=O)[C@@H](C)O)NC(=O)[C@H](C(C)C)NC(=O)[C@H](CCCCN)NC(=O)[C@@H](Cc2c[nH]c3ccccc23)NC(=O)[C@H](Cc2ccc(O)cc2)NC1=O | 1000 | 1000 | 1000 | 1000 | – | 1000 |
| C[C@@H](O)[C@H](NC(=O)[C@H](Cc1ccccc1)NC(=O)[C@@H](NC(=O)[C@H](CCCCN)NC(=O)[C@@H](Cc1c[nH]c2ccccc12)NC(=O)[C@H](Cc1ccc(O)cc1)NC(=O)[C@@H](Cc1ccccc1)NC(=O)[C@@H](N)Cc1ccccc1)[C@@H](C)O)C(N)=O | 216 | 1000 | 1000 | 445 | – | 1180 |
| CC(C)[C@H](NC(=O)[C@H](CCCCN)NC(=O)[C@@H](Cc1c[nH]c2ccccc12)NC(=O)[C@H](Cc1ccc(O)cc1)NC(=O)[C@@H](Cc1ccc(Cl)cc1)NC(=O)[C@@H](N)Cc1ccccc1)C(=O)N[C@@H](Cc1ccccc1)C(=O)N[C@H](C(N)=O)[C@@H](C)O | 648 | 1000 | 1000 | 797 | – | 2740 |
| CC(C)[C@@H]1NC(=O)[C@H](CCCCN)NC(=O)[C@@H](Cc2c[nH]c3ccccc23)NC(=O)[C@H](Cc2ccc(O)cc2)NC(=O)[C@H](NC(=O)[C@@H](N)Cc2ccc([N+](=O)[O-])cc2)CSSC[C@@H](C(=O)N[C@@H](Cc2ccc(O)cc2)C(N)=O)NC1=O (H-[Phe(4-NO2)][dC]Y[dW]KVCY-NH2; disulfide 2-7) | 177 | 632 | 3220 | 23.4 | – | 101 |
| CC(C)[C@@H]1NC(=O)[C@H](CCCCN)NC(=O)[C@@H](Cc2c[nH]c3ccccc23)NC(=O)[C@H](Cc2c[nH]cn2)NC(=O)[C@H](NC(=O)[C@@H](N)Cc2ccc3ccccc3c2)CSSC[C@@H](C(=O)N[C@@H](C(N)=O)C(c2ccccc2)c2ccccc2)NC1=O (H-[2Nal][dC]H[dW]KVC[dDip]-NH2; disulfide 2-7) | 1200 | 1000 | 1090 | – | – | 1000 |
| CC(C)[C@@H]1NC(=O)[C@H](CCCCN)NC(=O)[C@@H](Cc2c[nH]c3ccccc23)NC(=O)[C@H](Cc2ccc(O)cc2)NC(=O)[C@H](NC(=O)[C@@H](N)Cc2ccc3ccccc3c2)CSSC[C@@H](C(=O)N[C@@H](Cc2ccc3ccccc3c2)C(N)=O)NC1=O | 161 | 1000 | 2000 | 37.6 | – | 302 |
| CC(C)[C@H](NC(=O)[C@H](CCCCN)NC(=O)[C@@H](Cc1c[nH]c2ccccc12)NC(=O)[C@H](Cc1ccc(O)cc1)NC(=O)[C@@H](Cc1ccc(Cl)cc1)NC(=O)[C@H](N)Cc1ccc2ccccc2c1)C(=O)N[C@@H](Cc1ccccc1)C(=O)N[C@@H](Cc1ccc2ccccc2c1)C(N)=O | 619 | 1000 | 1000 | 526 | – | 178 |
| CC(C)[C@@H]1NC(=O)[C@H](CCCCN)NC(=O)[C@@H](Cc2c[nH]c3ccccc23)NC(=O)[C@H](Cc2cccnc2)NC(=O)[C@H](NC(=O)[C@@H](N)Cc2ccc3ccccc3c2)CSSC[C@@H](C(=O)N[C@H](C(N)=O)C(c2ccccc2)c2ccccc2)NC1=O (H-[2Nal][dC][3Pal][dW]KVC[Dip]-NH2; disulfide 2-7) | 903 | 1000 | 1000 | 355 | – | 1000 |
| CC(C)[C@@H]1NC(=O)[C@H](CCCCN)NC(=O)[C@@H](Cc2c[nH]c3ccccc23)NC(=O)[C@H](Cc2ccc(O)cc2)NC(=O)[C@H](NC(=O)[C@@H](N)Cc2ccc3ccccc3c2)CSSC[C@@H](C(=O)N[C@H](C(N)=O)[C@@H](C)O)NC1=O | 733 | – | 2160 | 118 | – | – |
| CC(C)[C@@H]1NC(=O)[C@H](CCCCN)NC(=O)[C@@H](Cc2c[nH]c3ccccc23)NC(=O)[C@H](Cc2ccc(O)cc2)NC(=O)[C@H](NC(=O)[C@H](N)Cc2ccc3ccccc3c2)CSSC[C@@H](C(=O)N[C@H](Cc2ccc3ccccc3c2)C(N)=O)NC1=O | 1080 | 1000 | 1660 | 82.9 | – | 358 |
